Source: ChEMBL document CHEMBL1147441, “A new series of potent oxindole inhibitors of CDK2” (Bioorg Med Chem Lett, 2004)
Blank lines part the entries; values can stand above or below the molecule they belong to.

Columns and labels:
MDA-MB-435 = assay: In vitro inhibition of MDA MB 435 (human breast cancer) cell proliferation.; format: functional, cell-based
Outline: (§1)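 MTT-based proliferation assay run on tumour cells. IC50 values were taken from a single experiment.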

SW480 [1] = assay: In vitro inhibition of SW480 (human colon cancer) cell proliferation.; format: functional, cell-based; outline: as §1
[2] = target: Cyclin-dependent kinase 2/cyclin E (Homo sapiens, UniProt P24941); assay: In vitro inhibition of recombinant Cyclin Dependent Kinase-2/Cyclin E.; format: protein-complex assay
SW480 [3] = assay: Percent inhibition of SW480 cell growth in G2-M phase at 92 nm concentration in FACS cell cycle after 16 hr of treatment; format: functional, Homo sapiens
Outline: (§2)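 SW480 cells were exposed to compound for 4, 16 or 24 h. Cells were fixed in 70% ethanol, pelleted for 1 min at 3000g at 25 °C and washed once in PBS. They were then treated with ribonuclease for 15 min at 37 °C and stained with propidium iodide for 30 min at room temperature. Flow cytometry gave the % of cells in G0-G1, S, G2-M and subG0, and the G2/G1 ratio.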

[4] = Inhibition ratio of G2 and G1 phase cellular fractions of SW480 cells treated with compound at 0 nM concentration at 4 h; format: functional; outline: as §2
SW480 [5] = assay: Percent inhibition of SW480 cell growth in G0-G1 phase at 0 nm concentration in FACS cell cycle after 24 hr of treatment; format: functional, Homo sapiens; outline: as §2
SW480 [6] = assay: Percent inhibition of SW480 cell growth in G2-M phase at 270 nm concentration in FACS cell cycle after 24 h of treatment; format: functional, Homo sapiens; outline: as §2
[7] = Inhibition ratio of G2 and G1 phase cellular fractions of SW480 cells treated with compound at 92 nM concentration at 16 h; format: functional; outline: as §2
SW480 [8] = assay: Percent inhibition of SW480 cell growth in sub G0 phase at 92 nm concentration in FACS cell cycle after 16 h of treatment; format: functional, Homo sapiens; outline: as §2
SW480 [9] = assay: Percent inhibition of SW480 cell growth in S phase at 0 nm concentration in FACS cell cycle after 4 h of treatment; format: functional, Homo sapiens; outline: as §2
[10] = Inhibition ratio of G2 and G1 phase cellular fractions of SW480 cells treated with compound at 0 nM concentration at 24 h; format: functional; outline: as §2
SW480 [11] = assay: Percent inhibition of SW480 cell growth in G2-M phase at 0 nm concentration in FACS cell cycle after 24 hr of treatment; format: functional, Homo sapiens; outline: as §2
SW480 [12] = assay: Percent inhibition of SW480 cell growth in G2-M phase at 0 nm concentration in FACS cell cycle after 4 hr of treatment; format: functional, Homo sapiens; outline: as §2
SW480 [13] = assay: Percent inhibition of SW480 cell growth in S phase at 270 nm concentration in FACS cell cycle after 16 hr of treatment; format: functional, Homo sapiens; outline: as §2
SW480 [14] = assay: Percent inhibition of SW480 cell growth in G2-M phase at 270 nm concentration in FACS cell cycle after 4 hr of treatment; format: functional, Homo sapiens; outline: as §2
SW480 [15] = assay: Percent inhibition of SW480 cell growth in sub G0 phase at 92 nm concentration in FACS cell cycle after 24 hr of treatment; format: functional, Homo sapiens; outline: as §2
[16] = Inhibition ratio of G2 and G1 phase cellular fractions of SW480 cells treated with compound at 92 nM concentration at 4 h; format: functional; outline: as §2
[17] = Inhibition ratio of G2 and G1 phase cellular fractions of SW480 cells treated with compound at 92 nM concentration at 24 h; format: functional; outline: as §2
SW480 [18] = assay: Percent inhibition of SW480 cell growth in G0-G1 phase at 270 nm concentration in FACS cell cycle after 4 hr of treatment; format: functional, Homo sapiens; outline: as §2
[19] = Inhibition ratio of G2 and G1 phase cellular fractions of SW480 cells treated with compound at 0 nM concentration at 16 h; format: functional; outline: as §2
[20] = Inhibition ratio of G2 and G1 phase cellular fractions of SW480 cells treated with compound at 270 nM concentration at 4 h; format: functional; outline: as §2
SW480 [21] = assay: Percent inhibition of SW480 cell growth in G2-M phase at 92 nm concentration in FACS cell cycle after 4 hr of treatment; format: functional, Homo sapiens; outline: as §2
SW480 [22] = assay: Percent inhibition of SW480 cell growth in G0-G1 phase at 0 nm concentration in FACS cell cycle after 4 hr of treatment; format: functional, Homo sapiens; outline: as §2
SW480 [23] = assay: Percent inhibition of SW480 cell growth in G0-G1 phase at 92 nm concentration in FACS cell cycle after 24 hr of treatment; format: functional, Homo sapiens; outline: as §2
SW480 [24] = assay: Percent inhibition of SW480 cell growth in S phase at 92 nm concentration in FACS cell cycle after 4 hr of treatment; format: functional, Homo sapiens; outline: as §2
SW480 [25] = assay: Percent inhibition of SW480 cell growth in S phase at 92 nm concentration in FACS cell cycle after 16 hr of treatment; format: functional, Homo sapiens; outline: as §2
SW480 [26] = assay: Percent inhibition of SW480 cell growth in G0-G1 phase at 270 nm concentration in FACS cell cycle after 24 hr of treatment; format: functional, Homo sapiens; outline: as §2
SW480 [27] = assay: Percent inhibition of SW480 cell growth in S phase at 0 nm concentration in FACS cell cycle after 16 hr of treatment; format: functional, Homo sapiens; outline: as §2
SW480 [28] = assay: Percent inhibition of SW480 cell growth in G0-G1 phase at 92 nm concentration in FACS cell cycle after 16 hr of treatment; format: functional, Homo sapiens; outline: as §2
SW480 [29] = assay: Percent inhibition of SW480 cell growth in sub G0 phase at 0 nm concentration in FACS cell cycle after 4 hr of treatment; format: functional, Homo sapiens; outline: as §2
[30] = Inhibition ratio of G2 and G1 phase cellular fractions of SW480 cells treated with compound at 270 nM concentration at 16 h; format: functional; outline: as §2
SW480 [31] = assay: Percent inhibition of SW480 cell growth in sub G0 phase at 92 nm concentration in FACS cell cycle after 4 hr of treatment; format: functional, Homo sapiens; outline: as §2
SW480 [32] = assay: Percent inhibition of SW480 cell growth in G0-G1 phase at 92 nm concentration in FACS cell cycle after 4 hr of treatment; format: functional, Homo sapiens; outline: as §2
SW480 [33] = assay: Percent inhibition of SW480 cell growth in sub G0 phase at 270 nm concentration in FACS cell cycle after 16 hr of treatment; format: functional, Homo sapiens; outline: as §2
SW480 [34] = assay: Percent inhibition of SW480 cell growth in S phase at 270 nm concentration in FACS cell cycle after 4 hr of treatment; format: functional, Homo sapiens; outline: as §2
SW480 [35] = assay: Percent inhibition of SW480 cell growth in S phase at 92 nm concentration in FACS cell cycle after 24 hr of treatment; format: functional, Homo sapiens; outline: as §2
SW480 [36] = assay: Percent inhibition of SW480 cell growth in G0-G1 phase at 0 nm concentration in FACS cell cycle after 16 hr of treatment; format: functional, Homo sapiens; outline: as §2
SW480 [37] = assay: Percent inhibition of SW480 cell growth in sub G0 phase at 0 nm concentration in FACS cell cycle after 24 hr of treatment; format: functional, Homo sapiens; outline: as §2
SW480 [38] = assay: Percent inhibition of SW480 cell growth in G2-M phase at 92 nm concentration in FACS cell cycle after 24 hr of treatment; format: functional, Homo sapiens; outline: as §2
SW480 [39] = assay: Percent inhibition of SW480 cell growth in G2-M phase at 0 nm concentration in FACS cell cycle after 16 hr of treatment; format: functional, Homo sapiens; outline: as §2
SW480 [40] = assay: Percent inhibition of SW480 cell growth in G2-M phase at 270 nm concentration in FACS cell cycle after 16 hr of treatment; format: functional, Homo sapiens; outline: as §2
SW480 [41] = assay: Percent inhibition of SW480 cell growth in sub G0 phase at 270 nm concentration in FACS cell cycle after 24 h of treatment; format: functional, Homo sapiens; outline: as §2
[42] = Inhibition ratio of G2 and G1 phase cellular fractions of SW480 cells treated with compound at 270 nM concentration at 24 h; format: functional; outline: as §2
SW480 [43] = assay: Percent inhibition of SW480 cell growth in sub G0 phase at 270 nm concentration in FACS cell cycle after 4 hr of treatment; format: functional, Homo sapiens; outline: as §2
SW480 [44] = assay: Percent inhibition of SW480 cell growth in S phase at 270 nm concentration in FACS cell cycle after 24 hr of treatment; format: functional, Homo sapiens; outline: as §2
SW480 [45] = assay: Percent inhibition of SW480 cell growth in S phase at 0 nm concentration in FACS cell cycle after 24 hr of treatment; format: functional, Homo sapiens; outline: as §2
SW480 [46] = assay: Percent inhibition of SW480 cell growth in G0-G1 phase at 270 nm concentration in FACS cell cycle after 16 hr of treatment; format: functional, Homo sapiens; outline: as §2
SW480 [47] = assay: Percent inhibition of SW480 cell growth in sub G0 phase at 0 nm concentration in FACS cell cycle after 16 hr of treatment; format: functional, Homo sapiens; outline: as §2

Structure (SMILES): COc1cc[nH]c1/C=C1\C(=O)Nc2ccc(F)c(C#C[C@H](CO)NCCO)c21
IC50 (MDA-MB-435): 1270 nM
IC50 (SW480 [1]): 967 nM
IC50 [2]: 95 nM

Structure (SMILES): COc1cc[nH]c1/C=C1/C(=O)Nc2ccc(F)cc21
IC50 (MDA-MB-435): > 30000 nM
IC50 [2]: 847 nM

Structure (SMILES): COc1cc[nH]c1/C=C1\C(=O)Nc2ccc(F)c(C#CC3(O)CCOCC3)c21
IC50 (MDA-MB-435): 600 nM
IC50 (SW480 [1]): 290 nM
IC50 [2]: 4 nM

The next molecules have a lower IC50 (MDA-MB-435) than those just listed; values first:

IC50 (MDA-MB-435): 349 nM
IC50 (SW480 [1]): 100 nM
IC50 [2]: 8 nM
Structure (SMILES): CN[C@H](C#Cc1c(F)ccc2c1/C(=C/c1[nH]ccc1OC)C(=O)N2)CO

IC50 (MDA-MB-435): 320 nM
IC50 (SW480 [1]): 270 nM
IC50 [2]: 3 nM
Structure (SMILES): COc1cc[nH]c1/C=C1\C(=O)Nc2ccc(F)c(C#C[C@H](N)CO)c21

IC50 (MDA-MB-435): 110 nM
IC50 (SW480 [1]): 92 nM
IC50 [2]: 6 nM
Structure (SMILES): COc1cc[nH]c1/C=C1\C(=O)Nc2ccc(F)c(C#CC3(O)CCNCC3)c21.Cl
G2/M (SW480 [3]): 15.72%
Ratio [4]: 1.94%
G0/G1 (SW480 [5]): 52.41%
G2/M (SW480 [6]): 35.45%
Ratio [7]: 1.96%
SubG0 (SW480 [8]): 13.52%
S (SW480 [9]): 32.33%
Ratio [10]: 1.95%
G2/M (SW480 [11]): 14.89%
G2/M (SW480 [12]): 18.42%
S (SW480 [13]): 13.82%
G2/M (SW480 [14]): 21.8%
SubG0 (SW480 [15]): 11.67%
Ratio [16]: 1.95%
Ratio [17]: 1.96%
G0/G1 (SW480 [18]): 43.9%
Ratio [19]: 1.95%
Ratio [20]: 1.95%
G2/M (SW480 [21]): 18.36%
G0/G1 (SW480 [22]): 49.25%
G0/G1 (SW480 [23]): 54.68%
S (SW480 [24]): 29.14%
S (SW480 [25]): 28.43%
G0/G1 (SW480 [26]): 50%
S (SW480 [27]): 38.61%
G0/G1 (SW480 [28]): 55.84%
SubG0 (SW480 [29]): 13.29%
Ratio [30]: 1.94%
SubG0 (SW480 [31]): 11.17%
G0/G1 (SW480 [32]): 52.49%
SubG0 (SW480 [33]): 43.52%
S (SW480 [34]): 34.26%
S (SW480 [35]): 30.15%
G0/G1 (SW480 [36]): 46.55%
SubG0 (SW480 [37]): 11.85%
G2/M (SW480 [38]): 15.16%
G2/M (SW480 [39]): 14.84%
G2/M (SW480 [40]): 38.44%
SubG0 (SW480 [41]): 46.86%
Ratio [42]: 1.94%
SubG0 (SW480 [43]): 14.47%
S (SW480 [44]): 14.54%
S (SW480 [45]): 32.7%
G0/G1 (SW480 [46]): 47.74%
SubG0 (SW480 [47]): 11.29%
